Compound activity (PubChem)
Vif imaging – blocks HIV Vif function; HEK293T cells, Vif self-association by quenched fluorescence, imaging, 24 h; inhibition, % at 7.49 µM; 340,000 tested, 0.35% active; AID 602346; in the data active = inhibition above about 50%, passing the limit was not always enough; inconclusive = no clear call, values can overlap the other calls; inactive = below about 31%
CASP6 VEID inh – inhibitors of human caspase-6 | P55212 | purified caspase-6, Z-VEID-R110 cleavage fluorescence | inhibition, % at 12.5 µM | 350,000 tested, 0.53% active | AID 686996;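 active = mean inhibition across replicates at least about 35%, with every replicate also reaching that limit, limit read from the data; inconclusive = only one of the two criteria met; inactive = neither criterion met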;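 also: 0% = median of neutral control wells and 100% = no fluorescence left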
Target sequence (P55212 24-179 limits assumed): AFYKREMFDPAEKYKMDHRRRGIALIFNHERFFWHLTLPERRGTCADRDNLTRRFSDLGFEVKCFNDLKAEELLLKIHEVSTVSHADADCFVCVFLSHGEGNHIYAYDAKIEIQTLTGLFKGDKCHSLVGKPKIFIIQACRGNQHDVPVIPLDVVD
Target sequence (P55212 194-293 limits assumed): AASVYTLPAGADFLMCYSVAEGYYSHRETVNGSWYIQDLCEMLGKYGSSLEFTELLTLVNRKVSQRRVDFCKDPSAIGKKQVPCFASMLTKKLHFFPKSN
Myeloid diff 2 – myeloid differentiation induction; ER-HoxA9 myeloid progenitors, lysozyme-GFP differentiation, flow cytometry; calls only at 10 µM; 360,000 tested, 1% active;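 active = normalized GFP-positive differentiation at or above the plate's own cutoff, the solvent-only control mean plus 3 SD; inconclusive = no clear call, values can overlap the other calls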;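 also: cells exposed to compound for four days before flow analysis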
T cell HTS – T cell immune modulators affecting CD8 T cell-vesicle binding; 2C CD8+ T cell-vesicle binding, flow cytometry; stronger effect = lower value; response (vesicle binding), % at 7 µM; 330,000 tested, 0.068% active; AID 2052;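 active = response, share of CD8 T cells binding vesicles, and their 90th percentile fluorescence all below set limits, cut at about 80% in these data, passing the limit was not always enough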;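 also: values below 100% mean blocked vesicle binding to the CD8+ T cells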
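Read-out – percent CD8+ FL2 mean versus row control · System – murine 2C transgenic CD8+ T lymphocytes · Times – 1.5 h cell–vesicle binding at 37 °C, then 20 min icy labelling · Control set – naked vesicles low, QL9 vesicles with vehicle high · Detection – cytometric PE anti-B7-1 and Alexa647 anti-CD8 signals after 1% paraformaldehyde fixation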
Active calls of the source: *; i = inactive; u = inconclusive; x = no result shown; + = active, no number. An excerpt weighted towards active compounds, which were near 1.4% of everything screened.

SMILES | Vif imaging | CASP6 VEID inh | Myeloid diff 2 | T cell HTS
CC(Cc1c[nH]c2ccccc12)C(=O)O (configuration not stated) | 4 | 38* | i | 286
COCCSc1nnc(NS(=O)(=O)c2ccccc2)s1 | 56* | -4 | i | 94
CC1(C)CC2CC(C)(CN2S(=O)(=O)c2ccc(C(=O)Nc3ccc(S(=O)(=O)N4CCOCC4)cc3)cc2)C1 (configuration not stated) | -2 | 1 | i | 236
CC(=O)Nc1ccc(NC(=O)CN(c2ccc(C34CC5CC(CC(C5)C3)C4)cc2)S(C)(=O)=O)cc1 | -5 | x | i | 248
COc1ccc2[nH]c(=O)c(CN(CC3CCCO3)S(=O)(=O)c3ccccc3)cc2c1 (configuration not stated) | -2 | 1 | i | 314
CCCNC(=O)N1CCC2(CC1)CN(C(=O)NC(C)C)[C@H](CO)c1c2c2ccc(OC)cc2n1C | x | 1 | x | x
O=C(NNS(=O)(=O)c1ccccc1[N+](=O)[O-])c1ccccc1Cl | 0 | 3 | + | 914
N#C/C(=C/c1ccc(O)c(O)c1)c1nc2ccccc2[nH]1 | 3 | 34 | + | 408
COc1cc(C2C3=C(COC3=O)Oc3cc4c(cc32)OCO4)cc(OC)c1O (configuration not stated) | 60* | 2 | u | x
CN(C)c1ccc(-c2ccnc3c2CC(C)(C(=O)NCc2ccccc2)O3)cc1 (configuration not stated) | 0 | -1 | + | x
O=C1Nc2cc(C(=O)NCCN3CCCCCC3)ccc2S/C1=C\c1ccccc1 | -5 | 99* | i | 230
O=C(CNC(=O)c1ccc([N+](=O)[O-])cc1)N/N=C\c1ccc(OC(=O)c2ccccc2)cc1 | 50* | x | i | 236
C[C@H]1CN([C@@H](C)CO)C(=O)c2cc(Br)cnc2O[C@H]1CN(C)Cc1ccncc1 | x | 1 | x | x
N#CCSc1ccccc1NC(=O)CN1C(=O)C2CC=CCC2C1=O (configuration not stated) | -3 | 4 | + | x
CCOC(=O)c1ccc(NC(=O)NNC(=O)CCc2ccc(OC)cc2)cc1 | 1 | 3 | + | 285
O=c1oc2ccccc2cc1-c1csc(Cc2nc(-c3ccc(Cl)cc3)cs2)n1 | -6 | x | i | 266
C[C@H]1CN([C@@H](C)CO)C(=O)c2cc(-c3cccnc3)cnc2O[C@@H]1CN(C)C(=O)c1cccc(F)c1 | x | -1 | x | x
O=C(Cc1ccccc1)N1C[C@H]2[C@@H](c3ccccc31)[C@H](CO)N2C(=O)c1cccc(F)c1 | x | 3 | x | x
O=C(C[C@@H]1C[C@@H]2c3cc(NC(=O)c4ccc5c(c4)OCO5)ccc3O[C@@H]2[C@@H](CO)O1)NCCc1ccccc1 | x | -1 | x | x
COc1cc2c(OC(C)=O)c3c(c(-c4ccc5c(c4)OCO5)c2cc1OC)C(=O)OC3 | 173* | 2 | u | 285
O=C(Oc1ccc(Nc2ncnc3ccccc23)cc1)c1cccnc1 | -12 | 38* | i | x
COc1cc(/C=C2\C(=N)N3N=C(S(C)(=O)=O)SC3=NC2=O)ccc1OCCOc1ccc(C)cc1 | -10 | 16 | i | 476
O=C1S/C(=C/c2ccc(N3CCOCC3)o2)C(=O)N1Cc1c(F)cccc1Cl | + | x | + | 255
C/C(Cl)=C/Cn1c(N2CCCC2)nc2c1c(=O)n(C)c(=O)n2C | -10 | x | + | 200
COc1ccc(OCc2nnc(SCC(=O)Nc3ccc(C)cc3)o2)cc1 | 5 | 1 | i | 80
SMILES | Vif imaging | CASP6 VEID inh | Myeloid diff 2 | T cell HTS
CC(C)NC(=O)N(C)C[C@@H]1OCCCC[C@@H](C)Oc2ccc(N(C)C)cc2C(=O)N([C@@H](C)CO)C[C@H]1C | x | 0 | x | x
CCOC(=O)Cc1nn2c(=O)cc(C)nc2s1 | 4 | x | + | 207
COc1ccc(NC(=O)N(C)C[C@H]2Oc3ccc(NS(=O)(=O)c4ccc(OC)cc4)cc3C(=O)N([C@@H](C)CO)C[C@@H]2C)cc1 | x | -1 | x | x
C[C@@H](O)C#Cc1ccc([C@@H]2[C@@H](CO)N3CCCCN(C(=O)Nc4ccccc4)C[C@H]23)cc1 | x | 2 | x | x
COc1ccc(/C=C2\CCn3c2nc2ccccc2c3=O)cc1OC | -1 | x | i | 567
N#C/C(=C\c1cccs1)c1nc2ccccc2[nH]1 | 0 | x | i | 321
Cc1ccc(/C=N/NC(=O)c2cccc(NC(=O)c3ccccc3C)c2)o1 | 3 | 1 | + | 176
Cc1cccc(NC(=O)NN2CCN(C)CC2)c1C | 15 | 9 | i | 347
Clc1ccc(/C=N/NC2=Nc3cccc4cccc2c34)cc1 | 4 | x | + | 397
Cc1sc2ncnc(SCC(=O)Nc3ncccc3O)c2c1C | -4 | 43* | i | 49
COc1ccc2cc(CN(Cc3ccco3)Cc3nnnn3C3CCCCC3)c(=O)[nH]c2c1 | -11 | x | i | 191
C=C(C)n1c(=O)n(Cc2ccccc2C)c2ccccc21 | -7 | 1 | i | 114
COc1cc2c(cc1OC)CN(C(=O)[C@H]1[C@@H]3C(=O)O[C@@H](c4ccccc4)[C@@H](c4ccccc4)N3[C@@H](c3ccccc3OCCO)[C@]13C(=O)Nc1ccc(C#CC4=CCCCC4)cc13)CC2 | x | 2 | x | x
Cc1ccc(C(=O)N(CCC2=CCCCC2)c2c(N)n(Cc3ccccc3)c(=O)[nH]c2=O)o1 | -2 | 1 | i | 237
Cc1nc(N2N=C(c3ccc(Cl)cc3)CC2c2ccco2)sc1C(=O)N(C)C (configuration not stated) | 6 | 17 | + | 732
O=C(Nc1ccc(F)c(F)c1)C1CCCN(S(=O)(=O)c2cccc3nonc23)C1 (configuration not stated) | -17 | 1 | + | 211
O=C1CCN(Cc2ccccc2)CCN1[C@H](CO)Cc1ccccc1 | -2 | x | i | 568
Cn1c2ccccc2c2cnn(CC(=O)Nc3ccccc3Br)c(=O)c21 | -15 | -1 | i | 201
COc1ccc(CCC(=O)OCc2csc(CC(=O)Nc3ccccc3C)n2)cc1 | 1 | -2 | + | 458
CC(C)NCC(=O)Nc1c2c(nc3ccccc13)CCC2 | -3 | 0 | i | i
Cc1cccc(Nc2nc(N)nc(CCl)n2)c1 | 142* | 0 | i | 405
COc1cccc(-c2ccc3n(c2=O)C[C@H]2[C@H](CO)[C@@H](C(=O)N(C)C)[C@@H]3N2Cc2cncnc2)c1 | x | -1 | x | x
Oc1cc2c(cc1O)C1c3ccc(O)c(O)c3OCC1(O)C2 (configuration not stated) | -1 | 42* | i | 669
CCN1CCN(c2cc(=O)n(-c3cc(Cl)ccc3C)c(=O)[nH]2)CC1 | 58* | x | i | 294
COc1ccc2c3c(n(C)c2c1)[C@@H](CO)N(C(=O)Nc1ccc(F)cc1)CC31CCN(C(=O)NC2CCCC2)CC1 | x | 3 | x | x
O=C(NCc1ccc(F)cc1)c1cc(C2CCCCN2C(=O)OCCF)on1 (configuration not stated) | 67* | 1 | i | x
CCCN(C)C[C@@H]1OCCCC[C@@H](C)Oc2ccc(NS(=O)(=O)c3cn(C)cn3)cc2C(=O)N([C@@H](C)CO)C[C@@H]1C | x | -1 | x | x
